rCAG RNA binder = r(CAG) repeat RNA binding. inhibition, % at 3 µM. TO-PRO-1 dye displacement fluorescence. AID 651821. hit rate 1.3% among 370,000;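 active means inhibition above the plate cutoff, the mean of all test compounds on that plate plus 3 SD, cut at about 35% in these data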;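 further: 0% = DMSO alone and 100% = 100 µM mitoxantrone as full dye displacement; higher means more dye released from RNA so lower well fluorescence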
Granule exo inh = lytic granule exocytosis inhibition | AID 651702 | TALL-104 LAMP-1 surface exposure, flow cytometry; cells stimulated with thapsigargin and PMA | hit rate 0.66% among 360,000 | inhibition, % at 10 µM;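 active means inhibition above about 55%, limit read from the data; inconclusive means no clear call, values can overlap the other calls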
MPTP block = permeability transition pore inhibition; isolated mouse mitochondria, Ca2+ swelling absorbance, 30 min; inhibition, % at 10 µM; hit rate 1.4% among 360,000;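 active means inhibition of 50% or more, scaled per plate between neutral and stimulator controls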;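 further: 0% = DMSO wells given calcium and 100% = 1 mM EGTA wells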
Beta2AR agonist = human beta-2 adrenergic receptor agonism by FAP. P07550. AID 504454. hit rate 0.43% among 340,000. Am2.2-beta2AR cells, FAP receptor internalization, flow cytometry. response, % (concentration not given with the values);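 active means response above a set limit, near 3 SD of response in nonfluorescent compounds, cut at about 42% in these data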
Target sequence (P07550 whole entry, looked up): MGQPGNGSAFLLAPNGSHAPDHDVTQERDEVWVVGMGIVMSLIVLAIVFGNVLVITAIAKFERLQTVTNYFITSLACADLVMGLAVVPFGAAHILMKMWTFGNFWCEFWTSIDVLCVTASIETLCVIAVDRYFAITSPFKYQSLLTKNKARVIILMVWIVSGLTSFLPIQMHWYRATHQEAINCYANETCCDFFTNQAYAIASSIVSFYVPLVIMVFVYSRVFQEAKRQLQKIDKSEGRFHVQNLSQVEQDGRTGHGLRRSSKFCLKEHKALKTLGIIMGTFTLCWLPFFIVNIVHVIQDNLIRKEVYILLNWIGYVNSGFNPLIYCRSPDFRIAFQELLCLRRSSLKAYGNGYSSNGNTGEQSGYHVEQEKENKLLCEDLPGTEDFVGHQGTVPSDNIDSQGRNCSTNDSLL
T cell modulator = T cell immune modulation candidate. hit rate 0.068% among 330,000. response (vesicle binding), % at 7 µM. 2C CD8+ T cell-vesicle binding, flow cytometry; stronger effect = lower value;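 active means response, share of CD8 T cells binding vesicles, and their 90th percentile fluorescence all below set limits, cut at about 80% in these data, passing the limit was not always enough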;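 further: values below 100% mean blocked vesicle binding to the CD8+ T cells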
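Material: murine 2C transgenic CD8+ T lymphocytes / Also added: QL9-peptide-loaded Drosophila micro-vesicles bearing Ld, ICAM-1 and B7-1 / Schedule: binding step 1.5 h, 37 °C, antibody labelling 20 min, ice / Signal: flow cytometry, PE anti-B7-1 (FL2) versus Alexa647 anti-CD8 (FL8), PFA-fixed / Evaluation: percent CD8+ FL2 mean versus row control / Benchmarks: naked versus QL9-loaded vesicles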
V-ATPase pH = alters yeast V-ATPase proton transport. S. cerevisiae, pHLuorin cytosolic pH fluorescence. response, % at 10 µM. hit rate 0.37% among 350,000. AID 504577; in the data active means response mostly above about 7.3%, no sharp cut-off; inactive means mostly below about 5.4%; further: actives read high
MPTP counter = mitochondrial membrane potential, counter-screen | shares compounds with MPTP block | isolated mitochondria, Rhodamine 123 fluorescence | inhibition, % at 10 µM | hit rate 78% among 5,000; in the data active means inhibition above about 22%;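 further: 0% = DMSO vehicle and 100% = positive control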
MPTP swell DR = MPTP inhibition, dose response swelling confirmation; hit rate 58% among 780; shares compounds with MPTP block; IC50, µM; isolated mitochondria swelling, absorbance; AID 651561; in the data active means IC50 below about 20 µM
MPTP counter DR = active in counter-screen for permeability transition pore inhibitors; shares compounds with MPTP block; isolated mitochondria counterscreen, fluorescence read-out; AID 651564; hit rate 49% among 780; IC50, µM; in the data active means IC50 below about 80 µM
Active calls of the source: *. The list is not random: actives were taken first. Their share in the collection is about 3.8%.

Cc1nnc2ccc(-c3ccc(NC(=O)c4cccnc4Cl)cc3)nn12 was read as rCAG RNA binder 5.3, Granule exo inh -4.0, MPTP block -0.7, Beta2AR agonist -2.7, T cell modulator 395.1 and V-ATPase pH 1.1.
O=C(Nc1cccnc1)Nc1ccc(Br)cc1Cl was read as rCAG RNA binder 5.9, Granule exo inh 8.7, MPTP block 57.6*, Beta2AR agonist 5.7, T cell modulator 455.0, V-ATPase pH -1.9 and MPTP counter 80.4*.
For O=C(COC(=O)C1CCC1)Nc1cccc(S(=O)(=O)N2CCOCC2)c1 the results were rCAG RNA binder 0.9, Granule exo inh -0.3, MPTP block 0.1, Beta2AR agonist -10.0, T cell modulator 541.0 and V-ATPase pH -2.9.
Nc1cccc2c1C(=O)N(C(=O)c1ccco1)C2=O was read as rCAG RNA binder 0.2, Granule exo inh -2.2, MPTP block 1.5, Beta2AR agonist 1.4, T cell modulator 270.8 and V-ATPase pH -3.1.
`CNc1ccc(C=C2C=Cc3ccccc32)cc1` gave rCAG RNA binder 10.2, Granule exo inh -0.6, MPTP block 4.3, Beta2AR agonist 5.8 and V-ATPase pH 5.7.
For NCCCCc1ccc2ccc3cccc4ccc1c2c34 the results were rCAG RNA binder 19.7, Granule exo inh 26.1, MPTP block 88.8*, Beta2AR agonist 5.3, V-ATPase pH 0.2, MPTP counter -15.4, MPTP swell DR 6.16* and MPTP counter DR 53.3*.
`CCC1Sc2ccc(S(=O)(=O)Nc3ccc(OC)c(OC)c3)cc2NC1=O` (configuration not stated) gave rCAG RNA binder 4.5, Granule exo inh 6.3, MPTP block 95.1*, Beta2AR agonist -2.9, T cell modulator 258.3, V-ATPase pH 2.1 and MPTP counter 86.5*.
Screening CC1CCCCN1S(=O)(=O)c1ccc(C(=O)Nc2ccccc2-c2nc3ccccc3[nH]2)cc1 (configuration not stated) returned rCAG RNA binder 7.2, Granule exo inh -1.4, MPTP block 74.2*, Beta2AR agonist -3.2, T cell modulator 140.4, V-ATPase pH -0.6 and MPTP counter 74.6*.
Cc1ccc(COC(=O)c2nn(C)c(=O)c3ccccc23)cc1 was read as rCAG RNA binder -3.3, Granule exo inh -2.1, MPTP block 55.4*, Beta2AR agonist 1.2, T cell modulator 230.0, V-ATPase pH -0.4 and MPTP counter 33.6*.
Screening CC(C)COc1ccc(CNC(=S)NCc2ccccc2)cc1 returned rCAG RNA binder -5.2, Granule exo inh 4.6, MPTP block 53.3*, Beta2AR agonist -33.4, T cell modulator 307.5, V-ATPase pH 0.3 and MPTP counter 81.5*.
Screening COc1cccc(NC(=O)C/C(C)=N/NC(=O)c2ccccc2Cl)c1 returned rCAG RNA binder -1.6, Granule exo inh -3.1, MPTP block -0.7, Beta2AR agonist -0.3, T cell modulator 313.9 and V-ATPase pH -0.2.
`CC(C)(C)c1ccc(-c2nnc(SCC(=O)NC3CC3)o2)cc1` gave rCAG RNA binder 0.1, Granule exo inh 1.9, MPTP block -0.2, Beta2AR agonist -4.6, T cell modulator 702.1 and V-ATPase pH 0.6.
COC(=O)C1CN(Cc2ccc(OC)cc2)CCS(=O)(=O)N1Cc1cn(Cc2ccc(C)cc2)nn1 (configuration not stated) was read as rCAG RNA binder 4.9.
For O=C(O)c1cccc(N2C(=O)c3ccc4c5c(ccc(c35)C2=O)C(=O)N(c2cccc(C(=O)O)c2)C4=O)c1 the results were rCAG RNA binder 4.0, Granule exo inh 1.9, MPTP block -0.9, Beta2AR agonist 2.4, T cell modulator 177.5 and V-ATPase pH 0.8.
O=C(Nc1ccccc1-c1nc2ccccc2[nH]1)c1ccc(S(=O)(=O)N2CCCCC2)cc1 was read as rCAG RNA binder 0.9, Granule exo inh 0.0, MPTP block 50.5*, Beta2AR agonist 10.7, V-ATPase pH -7.8 and MPTP counter 28.0*.
Cc1cc(N=NC(=O)c2ccccc2O)c2ccccc2c1O was read as rCAG RNA binder 4.2, Granule exo inh 21.3, MPTP block 73.7*, Beta2AR agonist -0.7, T cell modulator 230.5, V-ATPase pH 0.8 and MPTP counter 90.7*.
COc1ccc(-c2nc3ccccc3nc2-c2ccc(OC)cc2)cc1 was read as rCAG RNA binder -2.2, Granule exo inh 45.7, MPTP block 0.3, Beta2AR agonist 5.6, T cell modulator 182.8 and V-ATPase pH -0.2.
`Cc1nc2c(-c3ccc(Cl)cc3)c(C)[nH]n2c(=O)c1Cc1ccccc1` gave rCAG RNA binder 9.8, Granule exo inh -1.0, MPTP block 68.9*, Beta2AR agonist 10.9, T cell modulator 378.8, V-ATPase pH -2.0 and MPTP counter 91.0*.
For CC(C)(CO)NCc1cccc(OCc2ccc(Cl)cc2)c1 the results were rCAG RNA binder 1.4, Granule exo inh 0.6, MPTP block 0.3, Beta2AR agonist 9.8, T cell modulator 203.9 and V-ATPase pH -0.4.
For C=CCCC(=O)N1C[C@H]2CCN(C)[C@H]2C[C@H]1c1ccccc1Br the results were rCAG RNA binder 0.8.
`O=C(/C=C/c1ccc(Cl)cc1Cl)NCCSc1ccccc1` gave rCAG RNA binder 4.3, Granule exo inh -4.9, MPTP block 96.3*, Beta2AR agonist -0.1, T cell modulator 243.1, V-ATPase pH 0.6 and MPTP counter 91.6*.
`Cc1ccc(CNc2nc(Cl)c(C#N)s2)cc1` gave rCAG RNA binder 0.8, Granule exo inh -1.0, MPTP block 67.1*, Beta2AR agonist -6.2, T cell modulator 234.0, V-ATPase pH 15.2* and MPTP counter 76.6*.
For CCCc1ccc(-c2cc(NC(=O)Cc3c(C)[nH]c4ccccc34)ccc2N(C)c2cccnc2)cc1 the results were rCAG RNA binder 15.4.
COC(=O)c1cc(NC(=S)Nc2cc(Cl)cc(Cl)c2)cc(C(=O)OC)c1 was read as rCAG RNA binder 7.1, Granule exo inh -0.8, MPTP block 82.7*, Beta2AR agonist -4.1, T cell modulator 516.5, V-ATPase pH -1.4 and MPTP counter 75.2*.
Cc1ccc(C(=O)N(CC(=O)Nc2ccc(Cl)c(Cl)c2)Cc2ccco2)cc1 was read as rCAG RNA binder 2.5, Granule exo inh -1.3, MPTP block 53.0*, Beta2AR agonist 1.0, T cell modulator 418.5, V-ATPase pH -1.8 and MPTP counter 70.7*.

Assay outcomes from PubChem.
